These results are taken from ChEMBL document CHEMBL2157978, “Design, synthesis, and biological evaluation of nonsteroidal cycloalkane[d]isoxazole-containing androgen receptor modulators” (J Med Chem, 2012).

Test [1] concerns the target T1, Androgen receptor (Homo sapiens, UniProt P10275).
T1 sequence (P10275 whole entry): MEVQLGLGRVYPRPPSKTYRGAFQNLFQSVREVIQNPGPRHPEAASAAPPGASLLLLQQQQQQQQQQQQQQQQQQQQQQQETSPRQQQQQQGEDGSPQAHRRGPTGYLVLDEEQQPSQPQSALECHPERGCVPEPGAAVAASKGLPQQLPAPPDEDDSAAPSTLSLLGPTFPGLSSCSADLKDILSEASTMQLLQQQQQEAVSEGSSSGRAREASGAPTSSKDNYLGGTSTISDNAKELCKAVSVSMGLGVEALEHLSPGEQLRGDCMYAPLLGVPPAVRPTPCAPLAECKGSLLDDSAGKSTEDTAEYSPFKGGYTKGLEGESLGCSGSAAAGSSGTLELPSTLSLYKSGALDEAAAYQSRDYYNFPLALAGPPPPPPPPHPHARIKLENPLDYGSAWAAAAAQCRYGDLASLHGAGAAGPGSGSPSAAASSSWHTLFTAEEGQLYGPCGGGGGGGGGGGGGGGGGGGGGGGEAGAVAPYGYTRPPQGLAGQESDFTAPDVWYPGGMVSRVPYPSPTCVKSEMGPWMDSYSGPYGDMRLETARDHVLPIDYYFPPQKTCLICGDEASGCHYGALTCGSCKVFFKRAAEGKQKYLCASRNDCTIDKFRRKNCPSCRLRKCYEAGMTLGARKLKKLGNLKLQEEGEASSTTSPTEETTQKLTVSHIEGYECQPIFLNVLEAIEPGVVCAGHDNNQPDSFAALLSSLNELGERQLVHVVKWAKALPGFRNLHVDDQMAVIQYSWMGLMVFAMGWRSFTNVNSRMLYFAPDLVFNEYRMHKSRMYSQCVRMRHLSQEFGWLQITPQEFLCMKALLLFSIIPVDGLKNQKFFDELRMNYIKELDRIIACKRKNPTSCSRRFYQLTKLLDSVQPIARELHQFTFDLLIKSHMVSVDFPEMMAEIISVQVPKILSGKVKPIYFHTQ
Put plainly: Displacement of [3H]R1881 from wild type human androgen receptor expressed in COS-1 cells co-transfected with pSG5 after 2 hrs by scintillation assay. On the technique in general: Loss of bound radioactivity is the signal in a displacement assay; it reports binding, not function.

The target of test [2] is Luciferin 4-monooxygenase (Photinus pyralis) (UniProt P08659). Put plainly: Inhibition of Photinus pyralis recombinant luciferase at 10 uM incubated for 20 mins. In outline: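 Purified firefly luciferase diluted to 0.1 μg/mL in 1x Reporter Lysis Buffer, with compound added from ethanol stocks (10⁻³–10⁻⁷ mol/L dilutions) in triplicate. Incubated 20 min at rt, then luciferase substrate added and luminescence read. Blank (lysis buffer) and ethanol-vehicle controls were included.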
Chain of Luciferin 4-monooxygenase (Photinus pyralis) (P08659 whole entry): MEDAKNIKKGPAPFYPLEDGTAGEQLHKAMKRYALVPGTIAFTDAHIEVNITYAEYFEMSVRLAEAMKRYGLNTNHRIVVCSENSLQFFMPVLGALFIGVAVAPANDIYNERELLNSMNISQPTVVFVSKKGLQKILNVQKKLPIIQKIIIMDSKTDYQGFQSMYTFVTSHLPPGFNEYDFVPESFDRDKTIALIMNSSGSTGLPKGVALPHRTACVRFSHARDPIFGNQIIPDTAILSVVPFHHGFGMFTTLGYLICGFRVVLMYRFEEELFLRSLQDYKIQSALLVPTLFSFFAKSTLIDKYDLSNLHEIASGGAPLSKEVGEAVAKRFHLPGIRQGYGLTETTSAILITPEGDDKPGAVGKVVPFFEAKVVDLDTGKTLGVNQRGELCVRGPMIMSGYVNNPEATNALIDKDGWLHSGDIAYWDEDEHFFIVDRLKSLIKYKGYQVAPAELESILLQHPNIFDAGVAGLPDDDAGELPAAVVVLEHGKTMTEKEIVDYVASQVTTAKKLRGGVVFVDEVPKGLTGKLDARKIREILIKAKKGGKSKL

The target in test [3] is T2, Androgen receptor (Homo sapiens) (UniProt P10275).
T2 sequence (whole entry): T1 sequence (P10275 whole entry)
Nature of the test: Agonist activity at wild type human androgen receptor expressed in COS-1 cells co-transfected with pSG5 assessed as effect on testosterone induced luciferase activity at 10 uM after 18 hrs relative untreated control. It counts as functional, cell-based.

Where “and” joins values, the source holds several entries; their conditions need not be identical. Identical values can stand only once. Calls of active or inactive are those of the source. No rule for the calls is given here.

Regarding `N#Cc1ccc(C2=NOC3CCCCCC23)c(C(F)(F)F)c1` (stereo not drawn), in test [1], the IC50 is 1150 nM.
Molecule `O=[N+]([O-])c1ccc(C2=NO[C@@H]3CCCCC[C@H]23)c(C(F)(F)F)c1` had an IC50 in test [1] of 309 nM. For the same molecule, in test [2], the inhibition entry is “inactive”. The result in test [3] was inactive.
Take `O=[N+]([O-])c1ccc(C2=NO[C@H]3CCCCC[C@@H]23)c(C(F)(F)F)c1`: the IC50 in test [1] is 389 nM. In addition, the inhibition entry in test [2] was “inactive”. The result in test [3] was inactive.
Turning to `Fc1ccc(C2=NOC3CCCCCC23)c(C(F)(F)F)c1` (stereo not drawn), the IC50 in test [1] is 661 nM and 813 nM. Further, the inhibition entry in test [2] was “inactive”. The result in test [3] was inactive.
For the molecule `N#Cc1ccc(C2=NOC3CCCCCCC23)c(C(F)(F)F)c1` (stereo not drawn), the IC50 in test [1] was 2000 nM.
As to `O=[N+]([O-])c1ccc(C2=NOC3CCCCCCC23)c(C(F)(F)F)c1` (stereo not drawn), the half-inhibitory concentration (IC50) in test [1] is 776 nM.
`O=[N+]([O-])c1ccc(C2=NO[C@@H]3CCC[C@H]23)cc1C(F)(F)F` gave an IC50 in test [1] of 302 nM. In addition, in test [2], the inhibition result is “inactive”. Also, in test [3], the outcome was inactive.
`N#Cc1ccc(C2=NOC3CCCCC23)c(C(F)(F)F)c1` (stereo not drawn): the IC50 in test [1] was 1150 nM.
Regarding `N#Cc1cccc(C2=NOC3CCCCC23)c1C(F)(F)F` (stereo not drawn), the IC50 in test [1] was 64.6 nM.
In test [1], `O=[N+]([O-])c1ccc(C2=NO[C@@H]3CCCC[C@H]23)c(C(F)(F)F)c1` showed an IC50 of 129 nM. Also, in test [2], the inhibition result is “inactive”. For the same molecule, the result in test [3] was inactive.
As for `O=[N+]([O-])c1ccc(C2=NO[C@H]3CCCC[C@@H]23)c(C(F)(F)F)c1`, in test [1], the IC50 was 263 nM. In test [2], the inhibition entry was “inactive”. Further, in test [3], the outcome was inactive.
`Fc1ccc(C2=NOC3CCCCC23)c(C(F)(F)F)c1` (stereo not drawn) gave an IC50 in test [1] of 977 nM.
In test [1], `N#Cc1ccc(C2=NO[C@H]3CCC[C@@H]23)cc1C(F)(F)F` showed an IC50 of 617 nM. Besides, the inhibition result in test [2] was “inactive”. Moreover, in test [3], the result was inactive.
Turning to `N#Cc1ccc(C2=NO[C@@H]3CCC[C@H]23)cc1C(F)(F)F`, the IC50 in test [1] was 224 nM. In addition, the inhibition entry in test [2] is “inactive”. Besides, the outcome in test [3] was inactive.
Turning to `O=[N+]([O-])c1ccc(C2=NO[C@H]3CCC[C@@H]23)cc1C(F)(F)F`, the IC50 in test [1] is 2510 nM. Further, the inhibition result in test [2] is “inactive”. For the same molecule, the outcome in test [3] was inactive.
In turn, `N#Cc1ccc(C2=NOC3CCCCCC23)c(C(F)(F)F)c1` (cis isomer) gave an IC50 in test [1] of 1000 nM.
Turning to `N#Cc1ccc(C2=NOC3CCCCCCC23)c(C(F)(F)F)c1` (cis isomer), the IC50 in test [1] was 646 nM.
On the same count and under the same terms, as for `O=[N+]([O-])c1ccc(C2=NOC3CCCCCCC23)c(C(F)(F)F)c1` (cis isomer), the figure is 741 nM; as for `N#Cc1ccc(C2=NOC3CCCCC23)c(C(F)(F)F)c1` (cis isomer), 1780 nM.
On the same count and under the same terms, the value for `N#Cc1cccc(C2=NOC3CCCCC23)c1C(F)(F)F` (cis isomer) was 79.4 nM.
The molecule `Fc1ccc(C2=NOC3CCCCC23)c(C(F)(F)F)c1` (cis isomer) showed an IC50 in test [1] of 1150 nM.
Molecule `Fc1ccc(C2=NOC3CCCC23)c(C(F)(F)F)c1` (cis isomer; 5g) [listing 1 of 2 here] showed a half-maximal inhibitory concentration (IC50) in test [1] of 1350 nM.
With `Fc1ccc(C2=NOC3CCCC23)c(C(F)(F)F)c1` (cis isomer; 5g) [listing 2 of 2 here], in test [2], the inhibition result is “inactive”. In addition, the result in test [3] was inactive.
For `Clc1cccc(C2=NOC3CCCCC23)c1` (cis isomer; 6n), the inhibition result in test [2] is “inactive”. The outcome in test [3] was inactive.
Turning to `Fc1ccc(C2=NOC3CCCCCCC23)cc1C(F)(F)F` (cis isomer; 8f) [listing 1 of 2 here], in test [1], the IC50 is 5890 nM.
Take `Fc1ccc(C2=NOC3CCCCCCC23)cc1C(F)(F)F` (cis isomer; 8f) [listing 2 of 2 here]: the inhibition result in test [2] was “inactive”. For the same molecule, in test [3], the result was inactive.
For `Fc1ccc(C2=NOC3CCCCCCC23)c(C(F)(F)F)c1` (cis isomer; 8g), the inhibition result in test [2] was “inactive”. The outcome in test [3] was inactive.
`Fc1ccc(C2=NOC3CCCCCCC23)cc1C(F)(F)F` (cis isomer; cis) [listing 1 of 2 here] gave an IC50 in test [1] of 2820 nM.
Regarding `Fc1ccc(C2=NOC3CCCCCCC23)c(C(F)(F)F)c1` (cis isomer; cis) [listing 1 of 2 here], the IC50 in test [1] was 13200 nM.
Same read-out and setting: the value for `Fc1ccc(C2=NOC3CCCC23)c(C(F)(F)F)c1` (cis isomer; cis) [listing 1 of 2 here] was 1550 nM.
As to `Clc1cccc(C2=NOC3CCCCC23)c1` (cis isomer; cis), the inhibition entry in test [2] was “inactive”. Moreover, the outcome in test [3] was inactive.
For the molecule `Fc1ccc(C2=NOC3CCCC23)c(C(F)(F)F)c1` (cis isomer; cis) [listing 2 of 2 here], the inhibition result in test [2] is “inactive”. Moreover, the result in test [3] was inactive.
Regarding `Fc1ccc(C2=NOC3CCCCCCC23)c(C(F)(F)F)c1` (cis isomer; cis) [listing 2 of 2 here], the inhibition entry in test [2] was “inactive”. Besides, the result in test [3] was inactive.
As for `Fc1ccc(C2=NOC3CCCCCCC23)cc1C(F)(F)F` (cis isomer; cis) [listing 2 of 2 here], the inhibition entry in test [2] was “inactive”. The result in test [3] was inactive.
As for `O=[N+]([O-])c1ccc(C2=NOC3CCCCCC23)cc1C(F)(F)F` (racemic), in test [1], the IC50 was 105 nM. Also, the inhibition entry in test [2] was “inactive”. Moreover, in test [3], the outcome was inactive.
In test [1], `Fc1ccc(C2=NOC3CCCCCC23)cc1C(F)(F)F` (racemic) gave an IC50 of 11000 nM. In addition, the inhibition result in test [2] is “inactive”. In test [3], the result was inactive.
`N#Cc1ccc(C2=NOC3CCCCCCC23)cc1C(F)(F)F` (racemic) showed an IC50 in test [1] of 295 nM. Moreover, in test [2], the inhibition result is “inactive”. Besides, the outcome in test [3] was inactive.
In test [1], `O=[N+]([O-])c1ccc(C2=NOC3CCCCCCC23)cc1C(F)(F)F` (racemic) had an IC50 of 708 nM. Moreover, the inhibition entry in test [2] is “inactive”. Further, the outcome in test [3] was inactive.
On to `N#Cc1ccc(C2=NOC3CCCCCC23)cc1C(F)(F)F` (racemic), for which, in test [1], the IC50 was 43.7 nM. The inhibition entry in test [2] was “inactive”. In addition, the result in test [3] was inactive.
In the case of `O=[N+]([O-])c1ccc(C2=NOC3CCCC23)c(C(F)(F)F)c1` (racemic), the IC50 in test [1] is 269 nM. Also, the inhibition entry in test [2] was “inactive”. Further, the outcome in test [3] was inactive.
Regarding `Fc1ccc(C2=NOC3CCCC23)cc1C(F)(F)F` (racemic), the IC50 in test [1] was 1480 nM. Also, the inhibition result in test [2] was “inactive”. In addition, in test [3], the result was inactive.
Take `Fc1ccc(C2=NOC3CCCCC23)cc1C(F)(F)F` (racemic): the IC50 in test [1] was 1100 nM. Further, in test [2], the inhibition result is “inactive”. Also, the outcome in test [3] was inactive.
Turning to `N#Cc1ccc(C2=NOC3CCCC23)c(C(F)(F)F)c1` (racemic), the IC50 in test [1] is 447 nM. Also, the inhibition result in test [2] is “inactive”. For the same molecule, the outcome in test [3] was inactive.
For `COc1ccccc1C1=NOC2CCCCC12` (racemic), the inhibition result in test [2] was “inactive”. Moreover, in test [3], the outcome was inactive.
Regarding `Fc1cccc(C2=NOC3CCCCC23)c1` (racemic), the inhibition entry in test [2] is “inactive”. Moreover, the result in test [3] was inactive.
In the case of `O=[N+]([O-])c1ccc(C2=NOC3CCCCC23)cc1` (racemic), the inhibition result in test [2] was “inactive”. In addition, the outcome in test [3] was inactive.

For orientation: IC50 means the concentration that gives 50% inhibition. Lower therefore signals higher potency.
